Assay results taken from paper PMC3378324 (Febs Letters, 2012).
Values belong to the molecule of their own block, whether it stands above or below them.

Tests used:
Hck = details: ref [12]; cited from earlier work
Hck-SH3-GST = assay: GST pull-down, SDS-PAGE and Coomassie blue staining; format: binding, human; details: in vitro
Method in brief: (§1)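 Partner protein: human Alix fragment ALIX_V+PRR (residues 362–760, V domain plus SH3-binding proline-rich region), expressed with an N-terminal His6-Smt3 tag in E. coli BL21(DE3). Baits were GST-fused SH3 domains (Hck; Fyn wild-type; Fyn RT-loop mutant with Arg96 replaced by Ile). In vitro GST pull-down; bound protein resolved by SDS-PAGE and visualised by Coomassie blue staining.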

Fyn(R96I)-SH3-GST = assay: as above; format: binding; details: in vitro
Method in brief: as §1

[1] = system: Hck-SH3, Fyn(WT)-SH3, and Fyn(R96I)-SH3; assay: NMR 1H-15N HSQC, comparison across SH3 domains; format: binding; details: 1 equivalent of ALIXV+PRR
[2] = SAXS; apo; compared with 190 ± 10 Å; ref [12]; cited from earlier work

B1: Alix: ALG-2 (apoptosis-linked gene 2)-interacting protein X, an adapter protein (protein, UniProt Q8WUM4 2-868, looked up)
Programmed cell death …: ATFISVQLKKTSEVDLAKPLVKFIQQTYPSGGEEQAQYCRAAEELSKLRRAAVGRPLDKHEGALETLLRYYDQICSIEPKFPFSENQICLTFTWKDAFDKGSLFGGSVKLALASLGYEKSCVLFNCAALASQIAAEQNLDNDEGLKIAAKHYQFASGAFLHIKETVLSALSREPTVDISPDTVGTLSLIMLAQAQEVFFLKATRDKMKDAIIAKLANQAADYFGDAFKQCQYKDTLPKEVFPVLAAKHCIMQANAEYHQSILAKQQKKFGEEIARLQHAAELIKTVASRYDEYVNVKDFSDKINRALAAAKKDNDFIYHDRVPDLKDLDPIGKATLVKSTPVNVPISQKFTDLFEKMVPVSVQQSLAAYNQRKADLVNRSIAQMREATTLANGVLASLNLPAAIEDVSGDTVPQSILTKSRSVIEQGGIQTVDQLIKELPELLQRNREILDESLRLLDEEEATDNDLRAKFKERWQRTPSNELYKPLRAEGTNFRTVLDKAVQADGQVKECYQSHRDTIVLLCKPEPELNAAIPSANPAKTMQGSEVVNVLKSLLSNLDEVKKEREGLENDLKSVNFDMTSKFLTALAQDGVINEEALSVTELDRVYGGLTTKVQESLKKQEGLLKNIQVSHQEFSKMKQSNNEANLREEVLKNLATAYDNFVELVANLKEGTKFYNELTEILVRFQNKCSDIVFARKTERDELLKDLQQSIAREPSAPSIPTPAYQSSPAGGHAPTPPTPAPRTMPPTKPQPPARPPPPVLPANRAPSATAPSPVGAGTAAPAPSQTPGSAPPPQAQGPPYPTYPGYPGYCQMPMPMGYNPYAYGQYNMPYPPVYHQSPGQAPYPGPQQPSYPFPQPPQQSYYPQQ
- binding to and activation of Hck (Hck): binds to and activates Hck

- GST pull-down binding (Hck-SH3-GST): binding
- GST pull-down binding (Fyn(R96I)-SH3-GST): binding
B2: ALIXV+PRR: Human Alix recombinant construct (ALIXV+PRR) consisting of residues 362–760 (protein)
chain: SVQQSLAAYNQRKADLVNRSIAQMREATTLANGVLASLNLPAAIEDVSGDTVPQSILTKSRSVIEQGGIQTVDQLIKELPELLQRNREILDESLRLLDEEEATDNDLRAKFKERWQRTPSNELYKPLRAEGTNFRTVLDKAVQADGQVKECYQSHRDTIVLLCKPEPELNAAIPSANPAKTMQGSEVVNVLKSLLSNLDEVKKEREGLENDLKSVNFDMTSKFLTALAQDGVINEEALSVTELDRVYGGLTTKVQESLKKQEGLLKNIQVSHQEFSKMKQSNNEANLREEVLKNLATAYDNFVELVANLKEGTKFYNELTEILVRFQNKCSDIVFARKTERDELLKDLQQSIAREPSAPSIPTPAYQSSPAGGHAPTPPTPAPRTMPPTKPQPPARPPP
modifications: left off: His6-Smt3, N-terminal, state not stated
- involvement of nSrc loop, Hck-SH3 versus Fyn(R96I)-SH3 [1]: the nSrc loop seems to be more involved in the Hck-SH3–ALIXV+PRR interaction than in the Fyn(R96I)-SH3–ALIXV+PRR interaction
- maximum diameter (Dm) compared with Fyn(R96I)-SH3-bound ALIXV+PRR [2]: the same
